# Assay outcomes (PubChem)
# The list is not random: actives were taken first. Their share in the collection is about 2.3%.
# GPR7 antagonist: GPR7 receptor antagonists, primary screen, cell-based, fluorescence, single concentration. Neuropeptides B/W receptor type 1 (Homo sapiens), P48145. GPR7-expressing cells, fluorescence antagonist assay. inhibition, % at 4.4 µM. actives 1.1% (n = 290,000). AID 1861, 2009; in the data active = inhibition above about 16%, passing the limit was not always enough;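 also: cells stimulated with the agonist NPW; 0% = agonist with vehicle and 100% = vehicle without agonist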
# Target sequence (P48145 whole entry, looked up): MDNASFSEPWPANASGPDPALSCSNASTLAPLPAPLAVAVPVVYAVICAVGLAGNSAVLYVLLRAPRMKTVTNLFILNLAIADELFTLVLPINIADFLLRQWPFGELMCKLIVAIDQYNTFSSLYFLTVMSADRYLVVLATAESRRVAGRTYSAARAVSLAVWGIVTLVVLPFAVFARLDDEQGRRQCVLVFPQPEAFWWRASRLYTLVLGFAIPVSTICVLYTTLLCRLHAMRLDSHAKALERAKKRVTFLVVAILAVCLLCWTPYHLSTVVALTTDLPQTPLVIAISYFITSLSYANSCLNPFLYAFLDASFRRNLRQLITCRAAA
# EBNA-1 inh: EBNA-1 DNA-binding inhibitors, primary screen, biochemical, fluorescence polarization; inhibition, % at 14.8 µM; actives 0.34% (n = 300,000); in the data active = inhibition above about 28%
# ZTA DNA inh: blocks Epstein-Barr virus ZTA, an EBNA-1 counter-screen; P03206; ZTA-DNA binding, fluorescence polarization; inhibition, % at 11 µM; actives 0.15% (n = 320,000); AID 2234; in the data active = inhibition above about 33%
# HCV core dimer: inhibitors of HCV core protein dimerization, primary screen, biochemical, TR-FRET, high-throughput. TR-FRET GST/Flag-core106 dimerization, 1536-well. inhibition, % at 5 µM. actives 0.33% (n = 300,000);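 active = inhibition above the mean of all tested compounds plus 3 SD, set per screening campaign, cut at about 45% in these data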
#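 System – GST-tagged and Flag-tagged HCV core protein residues 1-106 · Repeats – one well for each compound · Technique – TR-FRET 671 and 617 nm emission · Doses – one concentration, 5 µM, in 0.5% DMSO · Times – 4 h, 22.5 °C incubation · Also added – Eu donor and XL665 acceptor anti-tag antibodies · Measure – percent inhibition of core106 dimerization signal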
# HCV NS3 hel inh: inhibitors of HCV NS3 helicase, primary screen, biochemical, Cy5 molecular beacon fluorescence; NS3 helicase DNA unwinding; actives 0.56% (n = 290,000); Hepatitis C virus NS3 helicase; inhibition, % at 10.9 µM;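 active = inhibition above the mean of all tested compounds plus 3 SD, set per campaign, cut at about 35% in these data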;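 also: 0% = DMSO wells and 100% = thioflavine S control wells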
#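 System: Hepatitis C virus NS3 helicase domain fragment enzyme | Reagent: Annealed dual-labelled DNA beacon duplex, ATP-started | Compound dosing: 10.9 µM single point, 0.8% DMSO | Incubation: 1 h reaction at 25 °C, ATP-initiated | Technique: Cy5 fluorescence | Evaluation: Percent inhibition from t60/t0 fluorescence ratio | Benchmarks: Low DMSO, high thioflavine S at 110 µM | Replication: Singlicate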
# EBV gp42 block: Epstein-Barr virus gp42 inhibitors, primary screen, biochemical, uHTS, fluorescence polarization | Glycoprotein 42 (Epstein-Barr virus (strain AG876)), Q1HVG2 | Fluorescence polarization binding assay, mP read-out | inhibition, % (tested at 21.74 µM) | actives 0.42% (n = 220,000); in the data active = inhibition above about 50%
# Target sequence (Q1HVG2 whole entry, looked up): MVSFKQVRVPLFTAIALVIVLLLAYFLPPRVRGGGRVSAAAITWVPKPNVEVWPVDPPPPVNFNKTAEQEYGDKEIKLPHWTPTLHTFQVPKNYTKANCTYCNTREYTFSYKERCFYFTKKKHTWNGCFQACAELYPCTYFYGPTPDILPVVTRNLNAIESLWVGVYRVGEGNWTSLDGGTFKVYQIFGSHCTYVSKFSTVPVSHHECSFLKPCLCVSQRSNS
# * hit, by the source's call; nt = not tested or not shown; + = active, no number.
SMILES,GPR7 antagonist,EBNA-1 inh,ZTA DNA inh,HCV core dimer,HCV NS3 hel inh,EBV gp42 block
O=C(CSc1nnc(SCc2ccccc2)s1)N/N=C/C=C/c1ccco1,-11,0,-19,26,24,68*
COc1ccc(C(=O)N2CCc3ccccc32)cc1,17*,-10,-4,-12,-3,-4
OCCCc1nc2n(n1)C(c1ccccc1)C=C(c1ccc(F)cc1)N2 (centres undefined),-20,6,6,-2,-4,25
NC(=O)COc1ccc(-n2cnnn2)cc1,-4,5,10,46*,-16,28
COc1cccc(OC)c1C(=O)NNS(=O)(=O)c1ccc2ccccc2c1,-7,nt,nt,nt,-3,nt
O=c1oc2c3c4c(cc2c(C(F)(F)F)c1CCN1CCOCC1)CCCN4CCC3,7,-11,11,-5,-8,139*
O=C(CN1CCC(c2nc3ccccc3s2)CC1)N1CCCCC1,-4,-11,-20,-3,7,3
COc1ccccc1C(=O)Nc1sc2c(c1C(=O)NCc1ccco1)CCCC2,6,21,18,53*,2,-20
O=S(=O)(Nc1ccc2c(c1)OCCO2)c1cccc2cccnc12,-5,8,9,-1,-2,99*
CCOc1ccc(-n2cc(C(=O)Nc3cccc(Cl)c3)c3cc(OC)c(OC)cc3c2=O)cc1,-5,-5,6,48*,-2,3
COc1ccc(NC(=O)Cn2cc(S(=O)(=O)Cc3ccccc3)c3ccccc32)c(OC)c1,-2,-1,2,52*,-1,18
CC(=O)Nc1ccc(NC(=O)Oc2ccccc2)cc1,-13,3,2,-2,-11,-22
CCN(CC)c1ccc(/C=C/C(=O)c2ccc(Br)cc2)cc1,7,2,8,-1,6,+
Cc1cc(C)n2c(=O)c3ccc(Cl)cc3nc2c1C#N,-2,-8,9,52*,-8,-5
COc1ccc(CC(=O)Nc2ccc(C(C)=O)cc2)cc1,25*,-6,-4,18,21,-23
c1ccc(-c2ccccc2OCCOCCN2CCc3ccccc3C2)cc1,16*,0,-7,-5,-57,7
O=C1C2CC=C(Cl)CC2C(=O)N1CCCCCCN1C(=O)C2CC=C(Cl)CC2C1=O (centres undefined),14,-9,-7,16,4,63*
O=C(/C=C/c1ccc(Br)cc1)c1ccc(NC2=NCCCS2)cc1,52*,5,-5,0,-94,-3
Cc1ccc(S(=O)(=O)N(CC(=O)N2CCCC2)C2CCCCC2)cc1,-18,7,-13,0,16,-23
CC(C)Oc1cccc(C(=O)C2CCCN(S(=O)(=O)C(C)C)C2)c1 (centres undefined),-9,3,-19,-4,-3,-9
CCc1cc[n+](-c2nc3ccccc3nc2[N-]S(=O)(=O)c2ccc(Br)s2)cc1,3,8,-16,13,17,58*
COc1cc(NC(=O)c2ccccc2)c(OC)cc1NC(=O)Cc1ccc(F)cc1,-29,-6,14,14,1,nt
COc1ccc(OC)c(C(c2nnnn2C2CCCC2)N2CCN(c3ccccc3F)CC2)c1 (centres undefined),28*,2,-8,7,-10,-13
CCn1c(COc2ccccc2C)nnc1SCC(=O)N1CCC(C)CC1,-2,-7,5,5,-3,76*
O=C(OCc1cc(=O)n2c(n1)sc1ccccc12)c1cccc(O)c1,-9,0,9,51*,10,-14
SMILES,GPR7 antagonist,EBNA-1 inh,ZTA DNA inh,HCV core dimer,HCV NS3 hel inh,EBV gp42 block
O=S1(=O)Cc2cc3ccccc3cc2C1,-5,2,-24,-1,-2,14
Cc1cc(C)cc(SCc2noc(C(=O)NCCC(C)C)c2C(=O)NCCC(C)C)c1,nt,-7,-1,-3,nt,nt
CCN(CC)c1nc2cc(OC)ccc2cc1C#N,-13,-1,8,55*,-1,-26
COC(=O)c1ccccc1NC(=O)Nc1ncccc1C,-17,2,5,-3,10,64*
CCN(CC)c1ccc(/C=c2/sc3nnc(-c4ccccc4C)n3c2=O)cc1,5,-2,-7,2,4,172*
Cc1cccn2c(=O)c(/C=C3\SC(=S)NC3=O)c(NCCCN3CCOCC3)nc12,-1,-4,-4,-5,-26,-106
O=C(Nc1cccc(Cl)c1)C1C2CCC3C(CCC21)C3(Cl)Cl (centres undefined),42*,2,-4,12,-19,-7
Nc1c(C(=O)Nc2ccc3c(c2)OCCO3)nnn1Cc1ccc(Cl)cc1,nt,12,14,-2,nt,nt
CC(C)CCNC(=O)CCn1nc(-c2ccc(Cl)cc2)ccc1=O,-13,-8,-9,-10,-3,nt
O=C(/C=C/c1ccc(O)c([N+](=O)[O-])c1)c1ccc2ccccc2c1,-17,2,29,17,-3,nt
O=C(Nc1ccccc1)Nc1ccc(Cl)c(S(=O)(=O)N2CCOCC2)c1,18*,-3,-12,-1,9,6
COc1ccc(CNC(=O)COC(=O)/C=C/c2cccs2)cc1,4,1,13,6,-3,-14
C=CCN1c2ccccc2[C@]23C[C@@H](C(=O)OC)N(C(=O)NCCC)C2=NC(C(=O)OC)=C(C(=O)OC)[C@H]13,nt,1,7,11,nt,0
CC(C)(CNC(=O)c1ccc(S(=O)(=O)Nc2ccc(Cl)cc2)cc1)N1CCOCC1,nt,nt,-15,nt,nt,nt
Cc1cc(-c2nnco2)c(C)n1-c1ccc(F)cc1,-2,7,0,1,-1,-3
O=C(/C=C/c1ccccc1)Nc1cccnc1Oc1ccccc1F,2,2,2,2,-25,-2
CCOC(=O)c1cnc(-c2ccccc2)nc1Oc1ccc(Cl)c(Cl)c1,19*,0,-4,-5,-2,40
